In one experiment the test system is MCF7. Description: Antiproliferative activity against human MCF7 cells assessed as reduction in cell growth at 10 uM incubated for 48 hrs by SRB assay relative to control. The format is functional. In outline:
(§1)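 Early-passage cells plated at 40% confluency and left overnight, then exposed to 10 μM compound for 48 h. Growth was measured by sulforhodamine B staining, with absorbance at 510 nm. Percent growth inhibition was calculated against untreated cells.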
(The SRB assay estimates cell density from bound dye.)

The subject of a further experiment is MDA-MB-231. The experiment is described as follows: Antiproliferative activity against human MDA-MB-231 cells assessed as reduction in cell growth at 10 uM incubated for 48 hrs by SRB assay relative to control. The format is functional. A digest of the protocol: as §1
Experiment [1] relates to DLD-1. Description: Antiproliferative activity against human DLD-1 cells assessed as reduction in cell growth at 10 uM incubated for 48 hrs by SRB assay relative to control. The format is functional. In outline: as §1
Another experiment has as its system HT-29. The experiment is described as follows: Antiproliferative activity against human HT-29 cells assessed as reduction in cell growth at 10 uM incubated for 48 hrs by SRB assay relative to control. The format is functional. A digest of the protocol:
as §1

Another experiment concerns A549. Description: Antiproliferative activity against human A549 cells assessed as reduction in cell growth at 10 uM incubated for 48 hrs by SRB assay relative to control. It is filed as functional. In outline:
as §1

The test system of a further experiment is NCI-H358. Description: Antiproliferative activity against human NCI-H358 cells assessed as reduction in cell growth at 10 uM incubated for 48 hrs by SRB assay relative to control. The format is functional. A digest of the protocol: as §1
The subject of a further experiment is PC-3. Description: Cytotoxicity against human PC-3 cells assessed as reduction in cell viability incubated for 48 hrs by MTT assay. The following applies: PC-3, 48 h. It is filed as functional, cell-based. (Tetrazolium dyes change colour on reduction, which living cells bring about.)
The next experiment deals with LNCaP. The experiment is described as follows: Cytotoxicity against human LNCaP cells assessed as reduction in cell viability incubated for 48 hrs by MTT assay. The format is functional, cell-based.
A further experiment relates to KB. Description: Cytotoxicity against human KB cell. The format is functional, cell-based.
The next experiment relates to HCT-116. The experiment is described as follows: Cytotoxicity against human HCT-116 cell. The format is functional, cell-based.
The next experiment relates to HL-60. Description: Cytotoxicity against human HL-60 cell. It is filed as functional, cell-based.
Experiment [2] deals with DLD-1. The experiment is described as follows: Induction of apoptosis in human DLD-1 cells assessed as viable cells at 7.5 uM incubated for 18 hrs by Annexin V-FITC and propidium iodide staining based flow cytometry analysis (reference value: 85.2 %). The format is functional. The note with it: read-out: Activity.
Experiment [3] relates to DLD-1. Description: Induction of apoptosis in human DLD-1 cells assessed as early apoptotic cells at 7.5 uM incubated for 18 hrs by Annexin V-FITC and propidium iodide staining based flow cytometry analysis (reference value: 4.95 %). It is filed as functional.
Experiment [4] relates to DLD-1. The experiment is described as follows: Induction of apoptosis in human DLD-1 cells assessed as late apoptotic cells at 7.5 uM incubated for 18 hrs by Annexin V-FITC and propidium iodide staining based flow cytometry analysis (reference value: 5.7 %). The format is functional. On the technique in general: A flow cytometer gives signals particle by particle.
The subject of experiment [5] is DLD-1. Description: Induction of apoptosis in human DLD-1 cells assessed as necrotic cells at 7.5 uM incubated for 18 hrs by Annexin V-FITC and propidium iodide staining based flow cytometry analysis (reference value: 4.1 %). The format is functional.
Experiment [6] deals with DLD-1. The experiment is described as follows: Induction of apoptosis in human DLD-1 cells assessed as increase in PARP cleavage at 5 to 7.5 uM by Western blot analysis. The format is functional, cell-based. The following applies: dose 5-7.5 µM. A digest of the protocol: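 DLD-1 cells were treated at 7.5 μM for 18 h and lysed in NP-40 buffer containing protease and phosphatase inhibitors. Protein was quantified by BCA, and equal amounts were run on 15% SDS-PAGE and transferred to PVDF. Cleaved PARP was probed and detected by enhanced chemiluminescence.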

For experiment [7], the system named is DLD-1. Description: Induction of autophagy in human DLD-1 cells assessed as reduction in cell viability at 7.5 uM incubated for 24 hrs in presence of Bafilomycin-A1 by crystal violet staining based phase contrast microscopic analysis. It is filed as functional.

This note sets out measurements from ChEMBL document CHEMBL4680153, “New Spisulosine Derivative promotes robust autophagic response to cancer cells” (Eur J Med Chem, 2020).

SMILES strings stand for the structures. Active and inactive are the calls of the source. The rule behind the calls is not given here.

A word on the inhibition: it is the drop in the measured response relative to a control, in per cent. On to `CCCCCCCCCCCCCC[C@H](OCOC)[C@H](CO)NC(=O)OC(C)(C)C`, for which the inhibition at 10 µM is 10.2% in the experiment on MCF7; -5.67% in the experiment with MDA-MB-231; 54.8% in the experiment with DLD-1 [1]; 22% with HT-29; 25.9% in the experiment on A549; 18.4% in the experiment on NCI-H358.
Take `CCCCCCCCCCCCCC[C@H](OCOC)[C@H](CN(CC)CC)NC(=O)OC(C)(C)C`: the inhibition at 10 µM with MCF7 is 25.2%; in the experiment on MDA-MB-231, 0.84%; with DLD-1 [1] it was 46.2%; in the experiment on HT-29, -3.21%; in the experiment with A549, 27.5%; in the experiment on NCI-H358, 14.9%.
Turning to `CCCCCCCCCCCCCC[C@H](OCOC)[C@H](CO[Si](c1ccccc1)(c1ccccc1)C(C)(C)C)NC(=O)OC(C)(C)C`, the inhibition at 10 µM was -7.95% in the experiment with MCF7; -28% in the experiment with MDA-MB-231; -14.6% in the experiment with DLD-1 [1]; -18.8% in the experiment on HT-29; 15.1% with A549; -2.89% in the experiment with NCI-H358.
A word on the IC50: it is the midpoint of a concentration-inhibition curve. Turning to `CCCCCCCCCCCCCCC[C@@H](O)[C@H](C)N`, the concentration for half-maximal inhibition (IC50) in the experiment with PC-3 amounted to 1000 nM; with LNCaP, 1000 nM; with KB it was 100 nM; in the experiment on HCT-116, 100 nM; in the experiment with HL-60, 100 nM. Moreover, the viability at 7.5 µM in the experiment with DLD-1 [2] amounted to 78%. Further, the results for the Activity with DLD-1 [3], in the experiment with DLD-1 [4] and with DLD-1 [5] were 14.2%, 3.4% and 4.2%, respectively. The outcome in the experiment on DLD-1 [6] and in the experiment with DLD-1 [7] was Active.
For `CCCCCCCCCCCCCC[C@H](OCOC)[C@H](CN1CCCCC1)NC(=O)OC(C)(C)C`, the inhibition at 10 µM in the experiment with MCF7 worked out at 27.3%; in the experiment with MDA-MB-231, 9.84%; with DLD-1 [1] it was 43.7%; in the experiment with HT-29, 14.2%; in the experiment with A549 it was 19%; with NCI-H358 it was 15.2%.
As for `CCCCCCCCCCCCCC[C@H](O)[C@H](CN(CCCC)CCCC)NC(=O)OC(C)(C)C`, the inhibition at 10 µM is 21.5% with MCF7; -9.61% in the experiment with MDA-MB-231; 23.4% with DLD-1 [1]; 9.83% with HT-29; 30% in the experiment with A549; 9.4% in the experiment with NCI-H358.
For `CCCCCCCCCCCCCC[C@H](O)[C@H](CN(CC)CC)NC(=O)OC(C)(C)C`, the inhibition at 10 µM with MCF7 is 18.7%; in the experiment with MDA-MB-231 it was -1.45%; in the experiment with DLD-1 [1] it was 14.7%; with A549, 18.5%; in the experiment with NCI-H358 it was 8.37%.
Turning to `COc1cccc2c1C(=O)c1c(O)c3c(c(O)c1C2=O)C[C@@](O)(C(=O)CO)C[C@@H]3O[C@H]1C[C@H](N)[C@H](O)[C@H](C)O1` [DOXORUBICIN], the inhibition at 10 µM in the experiment with MCF7 was 88.5%; in the experiment with MDA-MB-231 it was 80.2%; in the experiment with DLD-1 [1] it was 76.7%; with HT-29, 78.4%; with A549, 80.2%; in the experiment with NCI-H358, 77.5%.
As to `CCCCCCCCCCCCCC[C@H](O)[C@H](CN1CCSCC1)NC(=O)OC(C)(C)C`, the inhibition at 10 µM in the experiment with MCF7 was 30.2%; with MDA-MB-231 it was 6.84%; in the experiment on DLD-1 [1], 32.4%; with HT-29, 12%; with A549, 32%; with NCI-H358 it was 10.8%.
As to `CCCCCCCCCCCCCC[C@H](O)[C@H](CN(C(C)C)C(C)C)NC(=O)OC(C)(C)C`, the inhibition at 10 µM with MCF7 is 25.3%; in the experiment with MDA-MB-231, -1.17%; with DLD-1 [1], 34.8%; with HT-29 it was 11.6%; in the experiment on A549 it was 22.9%; with NCI-H358, 11.3%.
As to `CCCCCCCCCCCCCC[C@H](OCOC)[C@H](CN1CCN(C)CC1)NC(=O)OC(C)(C)C`, the inhibition at 10 µM with MCF7 came to 28%; in the experiment on MDA-MB-231 it was 24%; with DLD-1 [1] it was 31.9%; in the experiment on A549 it was 18.2%; with NCI-H358, 18.9%.
For `CCCCCCCCCCCCCC[C@H](OCOC)[C@H](CN1CCSCC1)NC(=O)OC(C)(C)C`, the inhibition at 10 µM with MCF7 was 24%; with MDA-MB-231 it was 4.73%; in the experiment on DLD-1 [1] it was 58.5%; with HT-29, 8.57%; in the experiment on A549, 29.9%; in the experiment on NCI-H358 it was 22.7%.
With `CCCCCCCCCCCCCC[C@H](OCOC)[C@H](CN(C(C)C)C(C)C)NC(=O)OC(C)(C)C`, the inhibition at 10 µM in the experiment on MCF7 is 26.9%; in the experiment with MDA-MB-231, 31%; in the experiment with DLD-1 [1] it was 53.9%; in the experiment on HT-29, 19.9%; in the experiment with A549, 22.6%; in the experiment on NCI-H358, 26.6%.
Consider `CC(C)(C)OC(=O)N[C@H](CO)CO[Si](c1ccccc1)(c1ccccc1)C(C)(C)C`, for which the inhibition at 10 µM with MCF7 was found to be 28.3%; in the experiment with MDA-MB-231 it was 32.3%; in the experiment on DLD-1 [1] it was 73.5%; in the experiment on HT-29, 46.2%; in the experiment on A549, 25.4%; in the experiment on NCI-H358 it was 53.4%.
Consider `CCCCCCCCCCCCCC[C@H](O)[C@H](Cc1ccc(OC)cc1)NC(=O)OC(C)(C)C`, for which the inhibition at 10 µM is 8.77% with MCF7; -16.5% in the experiment with MDA-MB-231; 27.9% with DLD-1 [1]; -7.41% in the experiment on HT-29; 23.4% in the experiment on A549; 6.37% in the experiment on NCI-H358.
For the compound `CCCCCCCCCCCCCC[C@H](OCOC)[C@H](CN(CCCC)CCCC)NC(=O)OC(C)(C)C`, the inhibition at 10 µM in the experiment on MCF7 came to 27.1%; in the experiment on MDA-MB-231 it was 22.3%; with DLD-1 [1], 56%; with HT-29, 15%; with A549, 42.2%; in the experiment on NCI-H358, 25.1%.
Regarding `CCCCCCCCCCCCCC[C@H](O)[C@H](CO[Si](c1ccccc1)(c1ccccc1)C(C)(C)C)NC(=O)OC(C)(C)C`, the inhibition at 10 µM in the experiment with MCF7 was 2.79%; in the experiment with MDA-MB-231, -37.5%; with DLD-1 [1] it was 10.4%; in the experiment with HT-29 it was -14.4%; in the experiment with A549, 14.6%; in the experiment on NCI-H358, 3.11%.
